Assay results taken from the EternaBench riboswitch data.

Tested on: MS2 coat protein
Assay: apparent Kd, MS2 coat protein; higher = weaker binding; RNA-MaP array; FMN 200 µM where present
How it was run: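 The apparent Kd comes from binding curves fitted cluster by cluster, filtered, and summarised as a median. Those curves followed SNAP-549-labelled MS2 coat protein from 0.7 or 1.5 nM, doubling to 3 µM, on Illumina sequencing-chip clusters where stalled E. coli RNA polymerase had transcribed the designs, without and then with constant ligand. The buffer was 100 mM Tris-HCl pH 7.5, 80 mM KCl, 4 mM MgCl2, BSA, DTT, yeast tRNA and Tween-20, and green signal was normalised to red-channel RNA signal and control-cluster median Fmax.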

[1] = designed as: OFF switch for flavin mononucleotide, no ligand
[2] = ligand present: flavin mononucleotide, designed as: OFF switch for flavin mononucleotide
[3] = designed as: ON switch for flavin mononucleotide, no ligand
[4] = ligand present: flavin mononucleotide, designed as: ON switch for flavin mononucleotide

Row | Sequence | apparent Kd [1] [nM] | apparent Kd [2] [nM] | apparent Kd [3] [nM] | apparent Kd [4] [nM]
1 | AGUAUGAGAGGAUAUACUAAUAAACAUGGAAACAUGAAGGGACAUGAGGAUCACCCAUGUAGAAGGCUCGUACA | 55.6 | 177 |  | 
2 | CCGCCCUGAGGAUAUCCACCCUCAUACAUGAGGAUCACCCAUGUUCACCCUUGGGUUCCCGGAGAAGGCAGCCUUC | 566 | 548 |  | 
3 | GCAGGUUAAGUAAGGAUAUACCUCUGGAAACAGAGGUAGAAGGUACAUGAGGAUCACCCAUGUUUCUCUUCUGC | 17.3 | 45.7 |  | 
4 | UUAAAUCAUGUAGGAUAUGCAUGGCGAAGCUACGCAGAAGGACAUGAGGAUCACCCAUGUUAAAGCUACCGAGUUCGGUGGCAA | 116 | 156 |  | 
5 | UCGUCGUCAGGAUAUUUUGUAUUGCAGAUUUCGCAGUUGCCAAAGAAGGGACAUGAGGAUCACCCAUGUAGUCU | 32.6 | 42.2 |  | 
6 | GUUGUGUGAGGAUAUGCCUGGCCGUGAGGCCAGGUUGGGUGGCAGAAGGUACAUGAGGAUCACCCAUGUACGGG | 30 | 22.7 |  | 
7 | AAUAAACUCACAGGAUAUAGCAUCGUCGGUAUGAACUUAAAGACGACGAUGCUAGAAGGGUGACCACAUGAGGAUCACCCAUGU |  |  | 903 | 114
8 | UGGGUAAGUGUAGGAUAUUUAUAUUAAUAGUAUGGAGAAGGACAUGAGGAUCACCCAUGUACAGGGAGUUGCCCAUUUCCUCUC | 335 | 671 |  | 
9 | UGAGCCGGCACUGAGGAUAUUCAUAUUAAAACAUGAGGAUCACCCAUGUAGGCCAGAAGGCCUUGGGAGAAGGCAGGUCGGCUCA |  |  | 403 | 20.6
10 | AAUAACAGAGGAUAUACUGUUUUAUGUAUUUAUUAUUUUAAACAUGAGGAUCACCCAUGUAGAAGGCUGAAUGA | 23.8 | 22 |  | 
11 | GCGAUGAUCGAGAAGGCCACUACAUGAGGAUCACCCAUGUCGUGGUGUAUUGGAGGAUAUCGAUCGGCGUCUUAUGAGGAUAUA | 5.17 | 5.65 |  | 
12 | CGGAUGUCAGGAUAUACGAACAUGUCGCCAGAUGUCAUGGUACAUGAGGAUCACCCAUGUAGAAGGGAGGUGGU | 160 | 331 |  | 
13 | UGAUAGGACAGAGGAUAUACCGAUAGGAUCUACUAUCGAAGAAUCCUCACAUGAGGAUCACCCAUGUAGAAGGCUGUCCUAUCU | 41.6 | 678 |  | 
14 | UCGGCGCGAGGAUAUACGUUUGCUUUUUGGGAUCGUUGCGUACAUGAGGAUCACCCAUGUAGAAGGCGCGCCGC | 17.6 | 73.8 |  | 
15 | UGGUCAUGAUCAGGAUAUUAACAUGGGCUACAUUAAGAAGGGAUAGUGAGAUGCGAACGGAACGACAUGAGGAUCACCCAUGUA |  |  | 44.6 | 35
16 | AUAUAGAUGGUCAGGAUAUGCUAGUGGUAACAGUAGCAGAAGGGACAUGAGGAUCACCCAUGUGGAUACUGCGC | 25.4 | 85.9 |  | 
17 | UCAGAUGUACAUGAGGAUCACCCAUGUCAUAUGCCCGUGACACAGGAUAUCCAGGAUAGGCCAAAGGAGAAGGGUGAUCCGCGG |  |  | 103 | 158
18 | UGUCCAUAGCAGAAGGCAUGUCAAAAGACAUGAGGAUCACCCAUGUAAACAUGAGGAUAUGCUAUGGACUAAGAGCGAAAGCUC | 8.57 | 5.66 |  | 
19 | AAAAAAAAAGUAGAGGAUAUCCAAAUGGCUACAUGAGGAUCACCCAUGUGAAGAAAAGCACAUGAGGAGAAGGCUACAAAAAAAAA |  |  | 26.7 | 13.5
20 | GUGUACGGAGGAUAUAUAUGGGCAGCAUACGCUGCAGCUUCACAUGAGGAUCACCCAUGUAGAAGGCUGUACAC | 25 | 200 |  | 
21 | UUACUCAUGUAAGGAUAUGCAGCCGCUUCGGCUGCAGAAGGUACUAUAAUACAUGAGGAUCACCCAUGUCUUUUUAAUUUAGAC |  |  | 82.7 | 36.5
22 | AGGAAACAUGAGGAUCACCCAUGUAAGAUAUACACAGGAUAUGCGAAAAGAAACAAAGAAGCAGAAGGGUGGAAAA |  |  | 35.1 | 21.2
23 | GCCAUCGCAUGAGGAUAUGCUCCCGUUUCGGGAGCAGAAGGCAUGUCAUAAGACAUGAGGAUCACCCAUGUAGUUAAGAUGGCA |  |  | 723 | 32.5
